The values that follow come from ChEMBL document CHEMBL1671615 (Antimicrob Agents Chemother, 2008).

The subject of data set [1] is Mus musculus. Nature of the data set: Volume of distribution in BALB/c mouse at 4 to 5 mg/kg, iv administered as single bolus dose by HPLC. It counts as ADME, organism-based. Details: dose 4-5 mg/kg, route intravenous. The note with it: in vivo.
A short description of data set [2]: Plasma concentration in BALB/c mouse at 4 to 5 mg/kg administered as inhalable bolus dose by HPLC. It counts as ADME, organism-based. More on the design: dose 4-5 mg/kg. To be noted: inhaled or intranasal. The essentials:
(§1)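 BALB/c mice (25–30 g, either sex, groups of 4) given 100 μg drug by dry-powder inhalation of spray-dried polylactide microparticles (~10 mg charged, fluidized by 30 actuations over 30 s, nose-only). Noncompartmental extravascular-bolus fit; mean ± SD.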

The test system of data set [3] is Serum. Nature of the data set: AUC (OBS) in BALB/c mouse serum at 4 to 5 mg/kg administered as inhalable bolus dose by HPLC. Format: ADME, organism-based. Details: dose 4-5 mg/kg. The note with it: in vivo, inhaled_or_intranasal. The essentials: as §1
Data set [4] can be described thus: Cmax in 10^6 mouse alveolar macrophages at 4 to 5 mg/kg administered as inhalable dose measured 6 hrs postinhalation by HPLC. It counts as ADME, organism-based, Macrophage. To be noted: in vivo, inhaled_or_intranasal. Details: dose 4-5 mg/kg. The essentials:
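Mice inhaled 100 μg drug as dry-powder microparticles. Four animals per time point were anesthetized, and lungs were lavaged with chilled saline containing 0.5 mM EDTA. Recovered alveolar macrophages were counted by hemocytometer and extracted. Drug was measured by HPLC-UV and expressed per 10⁶ cells.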

The test system of data set [5] is Mus musculus. Nature of the data set: (§2) Clearance in BALB/c mouse at 4 to 5 mg/kg administered as inhalable bolus dose by HPLC. To be noted: in vivo, inhaled_or_intranasal. Details: dose 4-5 mg/kg. It counts as ADME, organism-based. The essentials: as §1
Data set [6] can be described thus: Elimination rate constant in human THP1 cells at 3 ug/ml after 10 mins by HPLC. It counts as ADME, cell-based. The note with it: THP-1 cells.
Data set [7] is described as follows: Clearance in BALB/c mouse at 4 to 5 mg/kg, iv administered as single bolus dose by HPLC. Format: ADME, organism-based. More on the design: dose 4-5 mg/kg, route intravenous. To be noted: in vivo.
A short description of data set [8]: Cmax in 10^6 mouse alveolar macrophages at 4 to 5 mg/kg, iv measured after 4 hrs by HPLC. Format: ADME, organism-based, BALB/c, Macrophage. The note with it: in vivo. More on the design: dose 4-5 mg/kg, route intravenous. The essentials: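 After a 100 μg i.v. caudal-vein dose, four mice per time point underwent bronchoalveolar lavage with chilled saline plus 0.5 mM EDTA. Macrophages in the lavage were counted by hemocytometer and lysed, and drug was quantified by HPLC-UV per 10⁶ cells.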

A short description of data set [9]: Elimination rate constant in human THP1 cells at 3 ug/ml administered as microparticles after 10 mins by HPLC. The note with it: THP-1 cells. Format: ADME, cell-based. The method, boiled down:
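THP-1 cells (10⁶/well) were differentiated with PMA for 14 h, washed, and rested 10 h. Microparticles (12 μg/ml, drug-equivalent 3 μg/ml) were added for 2 h, then washed out. Duplicate wells were lysed by freeze-thaw at serial times and analyzed by HPLC. A one-compartment model with no lag and first-order elimination was fitted.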

The test system of data set [10] is Mus musculus. Nature of the data set: Volume of distribution in BALB/c mouse at 4 to 5 mg/kg administered as inhalable bolus dose by HPLC. It counts as ADME, organism-based. Details: dose 4-5 mg/kg. The note with it: in vivo, inhaled_or_intranasal. The method, boiled down:
as §1

A short description of data set [11]: Plasma concentration in BALB/c mouse at 4 to 5 mg/kg, iv administered as single bolus dose by HPLC. Format: ADME, organism-based. More on the design: dose 4-5 mg/kg, route intravenous.
Data set [12] deals with Serum. The experiment in a line: AUC (OBS) in BALB/c mouse serum at 4 to 5 mg/kg, iv administered as single bolus dose by HPLC. It counts as ADME, organism-based. Details: dose 4-5 mg/kg, route intravenous. To be noted: in vivo.
Data set [13] in a line: Half life in BALB/c mouse serum at 4 to 5 mg/kg, iv administered as single bolus dose by HPLC. Format: ADME, organism-based. More on the design: dose 4-5 mg/kg, route intravenous.
Data set [14] is described as follows: as §2. It counts as ADME, organism-based. Details: dose 4-5 mg/kg. To be noted: BALB/c, in vivo, inhaled or intranasal. The method, boiled down:
as §1

Data set [15] can be described thus: Half life in BALB/c mouse serum at 4 to 5 mg/kg administered as inhalable bolus dose by HPLC. It counts as ADME, organism-based. More on the design: dose 4-5 mg/kg. The note with it: inhaled or intranasal. The method, boiled down:
as §1

For `NNC(=O)c1ccncc1` [ISONIAZID], the Vz in the data set on Mus musculus [1] is 41.34 mL; in the data set with Mus musculus [10] it was 1670 mL. Besides, the Cmax came to 2.37 µg/mL in data set [2], 0.56 µg in data set [4], 0.29 µg in data set [8] and 3.24 µg/mL in [11]. Moreover, the AUC in the data set on Serum [3] worked out at 55.34 µg/mL/h; in the data set with Serum [12], 16.64 µg/mL/h. This compound registered a CL in the data set on Mus musculus [5] of 63.9 mL/h. The k el at 10 min, 3 ug/ml in [6] is 9.44e-06 s⁻¹; in [9] it was 0.000102 s⁻¹. In data set [7], the clearance (usually the volume of plasma or blood freed of the substance per unit of time) was 0.0738 mL/min.

With `CO[C@H]1/C=C/O[C@@]2(C)Oc3c(C)c(O)c4c(c3C2=O)C2=NC3(CCN(CC(C)C)CC3)NC2=C(NC(=O)/C(C)=C\C=C\[C@H](C)[C@H](O)[C@@H](C)[C@@H](O)[C@@H](C)[C@H](OC(C)=O)[C@@H]1C)C4=O` [RIFABUTIN], the half-life (usually the time in which the quantity being followed falls by half) in [13] was 20.2 h; in [15] it was 119 h. In addition, the Vz in the data set on Mus musculus [1] came out at 29.52 mL; in the data set with Mus musculus [10], 2308.84 mL. Also, the Cmax in [2] stood at 1.59 µg/mL; in [4], 1.65 µg; in [8], 0.32 µg; in data set [11], 3.47 µg/mL. Besides, the AUC in the data set with Serum [3] was 109.35 µg/mL/h; in the data set with Serum [12], 90.82 µg/mL/h. Also, the apparent clearance CL/F (in general, the apparent clearance, not corrected for the fraction that reaches the circulation) in data set [14] was 0.195 mL/min. The k el at 10 min, 3 ug/ml in data set [6] is 1.39e-06 s⁻¹; in [9], 1.67e-05 s⁻¹. For the same compound, the clearance in data set [7] is 0.017 mL/min.
